# Shown are actives, neighbours in structure and some others; about 3.1% of the full set was active somewhere.
# CSC inhib: cancer stem cell viability inhibitors, primary screen, luminescence; cancer stem cell-like cells viability; inhibition, % at 7.5 µM; 1.1% of 300,000 active; AID 2717, 2010; in the data active = inhibition above about 75%; tested in HMLE shEcad cells
# Calb FLC: C. albicans growth inhibition with fluconazole, primary screen, CaCi-2 strain, Alamar Blue fluorescence. C. albicans CaCi-2 (fluconazole-resistant clinical isolate) + fluconazole, 48 h. AID 1979, 2009. growth inhibition, % (test concentration not listed). 0.57% of 300,000 active;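 active = growth inhibition above about 58% in most replicates, limit read from the data, passing the limit was not always enough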;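 note: all wells also contain fluconazole at 8 µg/ml as a sub-toxic cotreatment; 0% = median of DMSO wells and 100% = median of geldanamycin control wells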
# Beta apoptosis: inhibitors of cytokine-induced beta cell apoptosis, primary screen, luminescence. INS-1E cytokine-induced death, ATP luminescence, 48 h; percent of positive-control rescue, neutral wells zero. protection from apoptosis, % (no concentration beside the values). 0.8% of 300,000 active. AID 435005, 2010;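 active = Every replicate reaches about 75%, or at least half do and their mean reaches it too, limit read from the data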;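 note: 0% = cytokine-treated negative control wells and 100% = positive control rescue; higher means more ATP so stronger rescue from cytokine killing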
# HIF activator: HIF pathway transcriptional activators, primary screen, cell-based, U2OS HRE-luciferase, luminescence; activation, % at 7.5 µM (by protocol); AID 1910, 2009; U2OS HRE-luciferase reporter; normalized: DMSO 0%, desferrioxamine 100%; 0.32% of 300,000 active;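 active = mean activation of at least 10% of the iron chelator positive control signal, with at least half of replicates also reaching 10%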
# PolyA inhibitor: polyadenylation inhibitors in yeast reporter cells, primary screen, luminescence, S. cerevisiae; activity score, % at 12 µM; S. cerevisiae SKY197-pL101 polyadenylation reporter, beta-gal luminescence; efflux-impaired pdr1/pdr3 knockout yeast; score 100 = 6 SD above DMSO; AID 1875, 2009; 0.02% of 300,000 active;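 active = lowest replicate activity score at least 50, where 100 means six control SD above control mean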;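 note: yeast exposed to compound for 9 h at 30 °C; higher score means more reporter readthrough which indicates perturbed polyadenylation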
# T cruzi repl: inhibitors of intracellular T. cruzi growth, primary screen, luminescence, NIH3T3 host cells. T. cruzi beta-gal in NIH3T3, 90 h. inhibition, % (no concentration beside the values). 1.4% of 300,000 active. AID 1885, 2009;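 active = mean inhibition across valid replicates above about 55%, limit read from the data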;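 note: signal also drops with host cell toxicity which is not excluded here; 0% = plate median of DMSO wells and 100% = zero luminescence signal; higher percent means less beta-gal luminescence so fewer parasites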
#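 Incubation – ≥90 h infection period, 3 h prior cell attachment · System – NIH/3T3 fibroblasts plus reporter T. cruzi · Doses – compound pinned at 50 nL/well, DMSO · Read-out basis – percent inhibition of parasite-derived β-gal signal · Signal – luminescent β-galactosidase signal after 60 min lysis · Also added – 5000 T. cruzi trypomastigotes/well · Medium – Low-serum DMEM with 2% FBS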
# Numbers without * were called inactive; / = no result given.
SMILES,CSC inhib,Calb FLC,Beta apoptosis,HIF activator,PolyA inhibitor,T cruzi repl
Cc1cc(Nc2ccccc2)nc(-c2ccccc2O)n1,80*,-4,6,1,8,-5
CC(NS(=O)(=O)c1ccc(CCC(=O)N2CCN(C)CC2)cc1)c1ccccc1 (stereo not drawn),5,-1,/,-1,0,72*
CC1Cc2c([nH]c3ccccc23)C(=O)N1 (stereo not drawn),-18,13,-10,-1,6,-13
O=C1c2c(Br)c(Br)c(Br)c(Br)c2C(=O)N1c1ccccn1,84*,2,-11,0,-12,-46
C=CCn1c(O)c(N=NC(=O)OC(C)(C)C)c2ccccc21,-11,7,-9,0,-14,13
Cc1cc(C(=O)Nc2nc3c(s2)CCCC3)cs1,86*,18,14,-1,2,13
O=C(NCc1nc2ccccc2[nH]1)C1=C[C@@H](C2CCCCC2)C[C@@H](OCc2ccc(CO)cc2)O1,2,31,106*,-1,-7,38
CCOC(=O)c1sc2nc(CN3CCN(c4cccc(C(F)(F)F)c4)CC3)[nH]c(=O)c2c1C,7,-3,-6,0,6,-2
O=C(CSc1nccn1Cc1ccccc1)NC1CCCC1,-9,-1,7,0,5,-8
CCn1cc([N+](=O)[O-])c(C(=O)N2N=C(c3ccc(Cl)c(Cl)c3)CC2c2ccccc2O)n1 (stereo not drawn),-2,35,2,-1,1,37
COc1ccc(Cn2c(/C=C/c3ccccc3)nc3ccccc32)cc1,48,0,32,2,-19,35
COc1cc(C(=O)NC(=S)NNC(=O)c2cnccn2)cc(OC)c1OC,36,38,82*,0,-11,-18
C/C(=N\NC(=O)c1ccccc1OCc1ccc(F)cc1)c1ccccn1,31,/,94*,/,/,/
CCN(CC)S(=O)(=O)c1cccc(C(=O)N/N=C/c2cccc(O)c2O)c1,98*,-2,42,7,9,3
CN1/C(=C\C=N\NC(=O)c2ccc(O)cc2)C(C)(C)c2ccccc21,8,1,113*,0,10,17
CCN(Cc1ccccc1)C(=O)c1ccc(NC(=O)c2ccc(OC)cc2)cc1,-3,-1,4,-1,-10,2
COc1ccc(Cn2c(O)c(/C=N/NC(=O)c3cccnc3)c3ccccc3c2=O)cc1,/,103*,/,0,-1,10
O=C(CSc1nnc(-c2ccco2)o1)N1CCCCC1,/,-24,0,1,4,-9
CCCn1c(NCc2ccccc2NS(=O)(=O)c2ccc(C)cc2)nc2ccccc21,75*,5,17,0,12,43
CCCn1c(N)c(C(=O)COC(=O)c2c(C)noc2C)c(=O)n(C)c1=O,8,100*,4,0,-5,-1
O=S(=O)(c1ccc(NC(=S)NCc2cccnc2)cc1)N1CCCCC1,139*,-4,126*,0,0,-31
O=C(Nc1cccc(Cl)c1)c1nc[nH]c1C(=O)NCCCNC(=O)c1[nH]cnc1C(=O)Nc1cccc(Cl)c1,101*,/,-1,/,/,/
C#CCNC(=O)C1=C[C@H](c2ccc(C(F)(F)F)cc2)C[C@H](OCCCCO)O1,-12,3,5,-1,-12,-7
CCc1ccc([C@@H]2CC=C(C(=O)O)[C@H](c3ccc(Cl)cc3)N2S(=O)(=O)c2ccc(C)cc2)cc1,79*,/,-12,/,/,/
C=CCSC(=C(C#N)C#N)c1cc2c([nH]1)CCCC2,101*,/,14,2,-9,-13
SMILES,CSC inhib,Calb FLC,Beta apoptosis,HIF activator,PolyA inhibitor,T cruzi repl
O=C(Nc1nc(-c2ccccc2)cs1)c1cccs1,-2,-32,5,0,10,10
Cc1ccc2c(c1)-n1c(nc3cc(Cl)ccc3c1=O)C(CC(C)C)NC2=O (stereo not drawn),/,/,1,/,/,/
CN1/C(=C\C(=O)C(F)F)C(C)(C)c2ccccc21,11,/,-3,0,-4,-8
Cc1ccc(S(=O)(=O)c2nc(-c3ccccc3Cl)oc2N(C)C)cc1,1,10,-6,56*,-8,-10
CCOC(=O)C1CCCN(C(=O)CCc2nc3sc4c(c3c(=O)[nH]2)CCCC4)C1 (stereo not drawn),/,/,1,/,/,/
O=[N+]([O-])c1ccc2c(c1)ncn2-c1ccccc1,-10,3,-1,0,-13,-7
O=[N+]([O-])c1ccc(-c2nc(Nc3cccc(O)c3)c3ccccc3n2)cc1,94*,-2,/,-1,-13,-14
O=C1NC(=S)S/C1=C/c1ccc(N2CCOCC2)o1,14,19,0,/,-13,-1
CCN(CC(=O)Nc1ccc(OC)cc1)C(=O)C1CCN(C(=O)c2ccc(Cl)cc2)CC1,-5,/,-4,/,/,/
Cc1ccc(C(C#N)c2ccc3c(C(F)(F)F)cc(C(F)(F)F)nc3n2)cc1 (stereo not drawn),86*,4,39,0,3,41
Cc1ccc(Cl)cc1NC(=O)c1cc2ccccc2cc1O,28,3,104*,2,4,16
O=C(CSc1nnc(-c2ccc(Br)cc2)n1CCc1ccccc1)NC1CCS(=O)(=O)C1 (stereo not drawn),-1,-7,-5,0,-5,-2
CCCCC(=O)N1C/C=C\C(c2ccc(OC)cc2)N(Cc2ccc(F)cc2)C(=O)[C@H]1Cc1ccccc1 (stereo partly drawn),37,9,99*,0,1,64*
FC(F)(F)COc1nc(N/N=C/c2cccnc2)nc(N2CCCCC2c2ccccn2)n1 (stereo not drawn),5,11,12,-1,2,59*
Clc1ccc(OCc2cn3cccnc3n2)c2ncccc12,/,8,/,-4,-5,-5
CCOC(=O)c1ccc(N2C(=O)C(CC(N)=O)N(CCc3ccc(OC)c(OC)c3)C2=S)cc1 (stereo not drawn),27,2,-1,0,6,2
COc1ccc(C(Nc2ccccn2)c2c(NC(=O)c3ccco3)sc(C)c2C)cc1 (stereo not drawn),19,14,-7,0,-1,63*
CS/C(=N\S(=O)(=O)c1cccs1)Nc1ccc(Cl)cc1,4,85*,-28,-1,20,-6
O=C(NC1CCCN(CCc2ccccc2)C1)C1CCCC1 (stereo not drawn),-1,3,/,1,-1,55*
